Test results taken from ChEMBL document CHEMBL5053518, “1,5,6,7-Tetrahydro-4H-indazol-4-ones as human neutrophil elastase (HNE) inhibitors” (Bioorg Med Chem Lett, 2021).
Calls of active or inactive are those of the source. The calls are words filed in the database; no cut-off is given here.

Tests used:
[1] = molecular target: T1, Neutrophil elastase (Homo sapiens) (UniProt P08246); test: Inhibition of human neutrophil elastase at 50 uM
T1 sequence (whole entry): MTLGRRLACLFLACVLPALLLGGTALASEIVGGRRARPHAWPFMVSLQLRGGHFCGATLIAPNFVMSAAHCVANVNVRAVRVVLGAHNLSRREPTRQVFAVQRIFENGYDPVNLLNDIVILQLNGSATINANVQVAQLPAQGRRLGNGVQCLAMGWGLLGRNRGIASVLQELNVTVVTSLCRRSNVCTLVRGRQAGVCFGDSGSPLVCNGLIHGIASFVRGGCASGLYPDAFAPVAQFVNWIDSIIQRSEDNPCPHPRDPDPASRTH
Summary of the method: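 Human neutrophil elastase inhibition was tested up to a highest concentration of 50 μM. Active compounds were given as Ki values, reported as mean ± SD of three independent experiments.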

[2] = Stability in aqueous buffer assessed as half life; assay type: physicochemical; conditions: for t1/2: buffer; for half-life: aqueous buffer

| SMILES | inhibition [1] | further results |
| --- | --- | --- |
| CC(C)(C)OC(=O)N1CCN(C(=O)Cn2cc3c(n2)CCCC3=O)CC1 | inactive |  |
| O=C1CCCc2nn(CC(=O)N3CCNCC3)cc21 | inactive |  |
| O=C(C1CC1)n1ncc2c1CCC(Br)(Br)C2=O |  | t1/2 [2]: 0.952 h |
| CC(C)(C)OC(=O)n1cc2c(n1)CCC(Br)C2=O (stereo not given) | inactive |  |
| CC(C)(C)OC(=O)N1CCN(C(=O)Cn2ncc3c2CCCC3=O)CC1 | inactive |  |
| Cc1cccc(C(=O)n2ncc3c2CCCC3=O)c1 |  | t1/2 [2]: 1.64 h |
| O=C1c2cnn(CC(=O)N3CCN(c4ccccc4)CC3)c2CCC1Br (stereo not given) | inactive |  |
| O=C1c2cnn(C(=O)C3CC3)c2CCC1Br (stereo not given) |  | half-life [2]: 0.645 h |
| O=C1c2cn(C(=O)C3CC3)nc2CCC1Br (stereo not given) |  | t1/2 [2]: 1.9123 h |
| O=C(C1CC1)n1cc2c(n1)CCC(Br)(Br)C2=O |  | half-life [2]: 3.91 h |
| O=C1c2cn(CC(=O)N3CCN(c4ccccc4)CC3)nc2CCC1Br (stereo not given) | inactive |  |

Continued, in another order:

| inhibition [1] | SMILES | further results |
| --- | --- | --- |
| inactive | O=C(C1CC1)N(C(=O)C1CC1)C1CCCc2c1cnn2-c1ccccc1 (stereo not given) |  |
| inactive | Cc1cccc(C(=O)NC2CCCc3c2cnn3-c2ccccc2)c1 (stereo not given) |  |
| inactive | O=C1CCCc2nn(Cc3cccc(C(F)(F)F)c3)cc21 |  |
| inactive | O=C1CCCc2nn(-c3cccc(C(F)(F)F)c3)cc21 |  |
| inactive | O=C1CCCc2c1cnn2Cc1ccccc1 |  |
| inactive | O=C1CCCc2c1cnn2-c1cccc(C(F)(F)F)c1 |  |
| inactive | O=C1CCCc2c1cnn2Cc1cccc(C(F)(F)F)c1 |  |
| inactive | O=C1CCCc2nn(Cc3ccccc3)cc21 |  |
| inactive | O=C(NC1CCCc2c1cnn2-c1ccccc1)C1CC1 (stereo not given) |  |
